Experimental data published in ChEMBL document CHEMBL1156769, “9-Arylpurines as a novel class of enterovirus inhibitors” (J Med Chem, 2010).

Legend:
Coxsackievirus B3 = experiment: Antiviral activity against Coxsackievirus B3 infected in african green monkey Vero cells assessed as reduction of virus-induced cytopathic effect after 3 days by MTS assay; format: functional, organism-based; details: Enterovirus B, 72 h
Procedure, shortened: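 CPE-reduction assay in confluent Vero cells. Serial compound dilutions and 100 CCID50 of CVB3 were added, then incubated 3 days at 37 °C until complete CPE in the virus control. Optical density after MTS/PMS was read at 498 nm relative to uninfected untreated cells. EC50 was interpolated linearly; mean ± SD of at least three independent experiments.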

[1] = Cytotoxicity against african green monkey Vero cells after 3 days by MTS assay; format: cell-based; details: chlorocebus sabaeus
Procedure, shortened: (§1)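 Uninfected cultures in the antiviral-assay setup were exposed to serial compound dilutions for three days at 37 °C. Viability was read by the MTS method. CC50, the concentration inhibiting cell proliferation by 50%, was obtained by linear interpolation; mean ± SD of at least three independent experiments.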

[2] = Cytotoxicity against human HeLa cells after 3 days by MTS assay; format: cell-based; procedure, shortened: as §1
[3] = Cytotoxicity against human MRC5 cells after 3 days by MTS assay; format: cell-based; procedure, shortened: as §1
[4] = Cytotoxicity against african green monkey Vero cells after 3 days by Cell titer glo luminescent assay; format: cell-based; details: chlorocebus sabaeus
Procedure, shortened: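 Uninfected Vero cells were incubated with serial compound dilutions for three days at 37 °C, using the same setup as the antiviral assay. Survival was measured with the CellTiter-Glo luminescent viability assay. CC50 (50% inhibition of proliferation) was determined by linear interpolation; mean ± SD of at least three independent experiments.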

[5] = Antiviral activity against Coxsackievirus A16 G10 infected in human MRC5 cells assessed as reduction of virus induced cytopathic effect after 3 days by MTS assay; format: functional, cell-based, Human coxsackievirus A16 (strain G-10); details: Enterovirus A, MRC5, 72 h
Procedure, shortened: (§2)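 Confluent MRC-5 monolayers received serial compound dilutions plus 100 CCID50 of virus and were incubated 3 days at 37 °C, until full CPE appeared in the untreated virus control. Viability was read by MTS/PMS at 498 nm and compared with uninfected, compound-free cells. EC50 (50% CPE inhibition) was obtained by linear interpolation; mean ± SD of at least three independent experiments.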

[6] = Antiviral activity against Enterovirus 71 BrCr infected in human RD cells assessed as reduction of virus induced cytopathic effect after 3 days by MTS assay; format: functional, cell-based, Human enterovirus 71 (strain BRCR); details: Enterovirus A, 72 h
Procedure, shortened: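 Virus was cultured in RD cells at 37 °C. Confluent cells were given serial compound dilutions with 100 CCID50 of virus for 3 days, until complete CPE in untreated infected controls. Cell viability was measured by MTS/PMS absorbance at 498 nm. EC50 was derived by linear interpolation; mean ± SD of at least three independent experiments.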

[7] = Antiviral activity against Echovirus 9 Hill assessed as reduction of virus-induced cytopathic effect after 3 days by MTS assay; format: functional, Echovirus 9 (strain Hill); procedure, shortened: as §2
[8] = Antiviral activity against Echovirus 11 Gregory assessed as reduction of virus-induced cytopathic effect after 3 days by MTS assay; format: functional, Echovirus 11 (strain Gregory); procedure, shortened: as §2
Poliovirus 1 = experiment: Antiviral activity against Poliovirus1 sabin infected in Vero cells assessed as reduction of virus induced cytopathic effect after 3 days by MTS assay; format: functional, cell-based; details: Enterovirus C, 72 h
Procedure, shortened: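 Vero cells were grown to confluence at 37 °C and then given serial compound dilutions together with 100 CCID₅₀ virus. After 3 days, once virus controls reached full CPE, cell viability was measured by MTS/PMS as absorbance at 498 nm, relative to uninfected untreated wells. EC₅₀ was interpolated linearly as the concentration giving 50% CPE inhibition. Results are the mean ± SD of three or more independent experiments.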

[9] = Antiviral activity against Coxsackie virus A21 Coe infected in human MRC5 cells assessed as reduction of virus induced cytopathic effect after 3 days by MTS assay; format: functional, cell-based, Human coxsackievirus A21 (strain Coe); details: Enterovirus C, MRC5, 72 h
Procedure, shortened: (§3)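 Confluent MRC-5 monolayers were cultured at 37 °C and given serial compound dilutions plus 100 CCID₅₀ virus. EC₅₀ (50% CPE inhibition) was found by linear interpolation. Values are the mean ± SD of at least three independent experiments.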

Coxsackievirus A24 = experiment: Antiviral activity against Coxsackie virus A24 infected in human MRC5 cells assessed as reduction of virus induced cytopathic effect after 3 days by MTS assay; format: functional, organism-based; details: Enterovirus C, MRC5, 72 h; procedure, shortened: as §3
rhinovirus A2 = experiment: Antiviral activity against Rhinovirus 2 infected in human HeLa-R cells assessed as reduction of virus induced cytopathic effect after 3 days by MTS assay; format: functional, organism-based; details: Rhinovirus A, 72 h
Procedure, shortened: (§4)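 Rhinoviruses were cultured in HeLa R cells at 35 °C. Confluent cells received serial compound dilutions and 100 CCID50 of virus until complete CPE developed in the virus control. Survival was quantified by MTS/PMS at 498 nm versus uninfected compound-free cells. EC50 was calculated by linear interpolation; mean ± SD of at least three independent experiments.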

rhinovirus B14 = experiment: Antiviral activity against Rhinovirus 14 infected in human HeLa-R cells assessed as reduction of virus induced cytopathic effect after 3 days by MTS assay; format: functional, organism-based; details: Rhinovirus B, 72 h; procedure, shortened: as §4

Structure (SMILES) | EC50 (Coxsackievirus B3) | EC90 (Coxsackievirus B3) | CC50 at 72 h [1] | further results
OCc1cccc(-n2cnc3c(Cl)ncnc32)c1 | 14.2 µM | 30 µM | > 100 µM | CC50 at 72 h [2]: 175 µM; CC50 at 72 h [3]: 229 µM; CC50 at 72 h [4]: 200 µM
Cc1ncnc2c1ncn2-c1cccc(CO)c1 | > 100 µM | – | > 100 µM | –
CC(C)COc1ccc(-n2cnc3c(Cl)ncnc32)cc1 | > 100 µM | – | > 100 µM | –
CC(=O)c1cccc(-n2nnc3c(Cl)ncnc32)c1 | > 44 µM | – | 44 µM | –
Cc1nc(Cl)c2ncn(-c3cccc(C(C)(C)O)c3)c2n1 | 8 µM | 7.4 µM | > 100 µM | CC50 at 72 h [2]: > 250 µM; CC50 at 72 h [3]: > 250 µM; CC50 at 72 h [4]: > 250 µM
COc1cccc(Cn2cnc3ncnc(Cl)c32)c1 | 75 µM | > 100 µM | > 100 µM | –
O=C(c1ccccc1)c1ccc(-n2cnc3c(Cl)ncnc32)cc1 | 67 µM | 85 µM | > 100 µM | –
CC(=O)c1cc(-n2cnc3c(Cl)ncnc32)ccc1F | 9.3 µM | 15 µM | > 100 µM | –
Clc1ncnc2c1ncn2-c1ccc2c(c1)OCO2 | > 100 µM | – | > 100 µM | –
CNc1ncnc2c1ncn2-c1cccc(CO)c1 | > 100 µM | – | > 100 µM | –
OCc1ccc(-n2cnc3c(Cl)ncnc32)cc1 | 11 µM | 20 µM | > 100 µM | –
CC(=O)c1cccc(-n2cnc3c(Cl)ncnc32)c1 | 7.3 µM | 9.1 µM | > 100 µM | CC50 at 72 h [2]: 144 µM; CC50 at 72 h [3]: 238 µM; CC50 at 72 h [4]: > 250 µM; EC50 [5]: 2.7 µM; EC50 [6]: > 100 µM; EC50 [7]: 3.3 µM; EC50 [8]: > 100 µM; EC50 (Poliovirus 1): > 100 µM; EC50 [9]: 4.5 µM; EC50 (Coxsackievirus A24): 2.7 µM; EC50 (rhinovirus A2): > 100 µM; EC50 (rhinovirus B14): > 100 µM
Nc1nc(Cl)c2ncn(-c3cccc(CO)c3)c2n1 | 17 µM | 25 µM | > 100 µM | –
COc1ccc(C(C)=O)cc1-n1cnc2c(Cl)nc(C)nc21 | > 100 µM | – | > 100 µM | –
OCc1cccc(-n2cnc3c(Br)ncnc32)c1 | 22 µM | 29 µM | > 100 µM | –
CC(=O)c1cccc(Nc2ncnc(Cl)c2N)c1 | > 100 µM | – | > 100 µM | –
CC(=O)c1cccc(Nc2nc(C)nc(Cl)c2N)c1 | > 100 µM | – | > 100 µM | –
CC(=O)c1cccc(-n2c(C)nc3c(Cl)ncnc32)c1 | 12.2 µM | 22 µM | > 100 µM | –

Structure (SMILES) | EC50 (Coxsackievirus B3) | EC90 (Coxsackievirus B3) | CC50 at 72 h [1] | further results
CC(=O)c1cccc(-n2cnc3c(Cl)nc(C)nc32)c1 | 8.7 µM | 14 µM | > 100 µM | –
CC(=O)c1cccc(-n2c(C)nc3c(Cl)nc(C)nc32)c1 | 11 µM | 15 µM | > 100 µM | –
CC(=O)c1cccc(-n2c(=O)[nH]c3c(Cl)ncnc32)c1 | 9.3 µM | 18 µM | > 100 µM | –
OCc1cccc(-n2cnc3c(Cl)nc(Cl)nc32)c1 | > 8.8 µM | – | 8.8 µM | –
OCc1cccc(-n2cnc3cncnc32)c1 | > 100 µM | – | > 100 µM | –
CC(=O)c1ccc(-n2cnc3c(Cl)ncnc32)cc1 | 35.3 µM | 51 µM | > 100 µM | –
COC(=O)c1cccc(-n2cnc3c(Cl)ncnc32)c1 | 11.1 µM | 22 µM | > 100 µM | –
CC(=O)c1cccc(-n2c(=O)[nH]c3c(Cl)nc(C)nc32)c1 | 6.7 µM | 10 µM | > 100 µM | CC50 at 72 h [2]: > 250 µM; CC50 at 72 h [3]: > 250 µM; CC50 at 72 h [4]: > 250 µM
COc1ncnc2c1ncn2-c1cccc(CO)c1 | > 100 µM | – | > 100 µM | –
COc1cccc(Cn2cnc3c(Cl)ncnc32)c1 | 53 µM | 70 µM | > 100 µM | –
COc1ccc(C(C)=O)cc1-n1cnc2c(Cl)ncnc21 | > 57 µM | – | > 100 µM | –
Cc1nc(Cl)c2[nH]c(=O)n(-c3cccc(C(C)(C)O)c3)c2n1 | 22 µM | 29 µM | > 100 µM | –
OCc1cccc(-n2cnc3c(O)ncnc32)c1 | > 100 µM | – | > 100 µM | –
CC(=O)c1cccc(-n2nnc3c(Cl)nc(C)nc32)c1 | > 44 µM | – | 44 µM | –
CC(C)COc1cccc(-n2cnc3c(Cl)ncnc32)c1 | 29 µM | > 100 µM | > 100 µM | –
COc1cccc(-n2cnc3c(Cl)ncnc32)c1 | 12 µM | 22 µM | > 100 µM | –
Fc1cccc(F)c1[C@@H]1SCc2nc3cc(C(F)(F)F)ccc3n21 | 1.2 µM | – | > 100 µM | –
CC(C)S(=O)(=O)n1c(N)nc2ccc(/C(=N/O)c3ccccc3)cc21 [ENVIROXIME] | 0.7 µM | – | > 100 µM | –
